ChEMBL document CHEMBL1949596, “Chromophenazines from the terrestrial Streptomyces sp. Ank 315” (2012)
Active and inactive are the calls of the source. No cut-off for these calls is given here.

Experiments:
Bacillus subtilis = assay: Antimicrobial activity against Bacillus subtilis by agar diffusion method; format: functional
Procedure, shortened: (§1)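 Pure compounds applied to paper disks at 40 μg/disk and tested by agar diffusion against Bacillus subtilis, Escherichia coli, Staphylococcus aureus and the fungus Mucor miehei (Tü284). Activity was read from the agar plates.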

Escherichia coli = assay: Antimicrobial activity against Escherichia coli by agar diffusion method; format: functional; procedure, shortened: as §1
Staphylococcus aureus = assay: Antimicrobial activity against Staphylococcus aureus by agar diffusion method; format: functional, organism-based; procedure, shortened: as §1
Rhizomucor miehei = assay: Antimicrobial activity against Mucor miehei by agar diffusion method; format: functional; procedure, shortened: as §1

Row | SMILES | Activity (Bacillus subtilis) | Activity (Escherichia coli) | Activity (Staphylococcus aureus) | Activity (Rhizomucor miehei) | inhibition zone (IZ) (Bacillus subtilis) | inhibition zone (IZ) (Escherichia coli) | inhibition zone (IZ) (Rhizomucor miehei)
1 | CC(C)=CCn1c2cc(=O)c3cc(C)ccc3c-2nc2ccccc21 | inactive | inactive | inactive | inactive |  |  | 
2 | CC(C)=CCN1c2ccccc2Nc2c(C(=O)O)cc(C(=O)c3ccccc3)cc21 [CHROMOPHENAZINE D] |  |  |  |  | 10 mm | 10 mm | 10 mm
3 | CC(C)=CCc1cc(=O)cc2n(C)c3cccc(C(=O)O)c3nc1-2 | inactive | inactive | inactive | inactive |  |  | 
4 | CC(C)=CCn1c2cc(=O)ccc-2nc2c(C(N)=O)cccc21 | inactive | inactive | inactive | inactive |  |  | 
5 | CC(C)=CCn1c2cc(=O)c3cc(C)ccc3c-2nc2c(C(=O)O)cccc21 | inactive | inactive | inactive | inactive |  |  | 
6 | CC(C)=CCN1c2cc(C(=O)c3ccccc3)ccc2Nc2c(C(N)=O)cc(C(=O)c3ccccc3)cc21 | inactive | inactive | inactive | inactive |  |  | 
